These results are taken from ChEMBL document CHEMBL1147539, “Synthesis and biological evaluation of novel, selective, nonsteroidal glucocorticoid receptor antagonists” (Bioorg Med Chem Lett, 2004).

pIC50: −log10 of the molar value.

The target in test [1] is T1, Glucocorticoid receptor (Homo sapiens, UniProt P04150).
T1 sequence (P04150 whole entry): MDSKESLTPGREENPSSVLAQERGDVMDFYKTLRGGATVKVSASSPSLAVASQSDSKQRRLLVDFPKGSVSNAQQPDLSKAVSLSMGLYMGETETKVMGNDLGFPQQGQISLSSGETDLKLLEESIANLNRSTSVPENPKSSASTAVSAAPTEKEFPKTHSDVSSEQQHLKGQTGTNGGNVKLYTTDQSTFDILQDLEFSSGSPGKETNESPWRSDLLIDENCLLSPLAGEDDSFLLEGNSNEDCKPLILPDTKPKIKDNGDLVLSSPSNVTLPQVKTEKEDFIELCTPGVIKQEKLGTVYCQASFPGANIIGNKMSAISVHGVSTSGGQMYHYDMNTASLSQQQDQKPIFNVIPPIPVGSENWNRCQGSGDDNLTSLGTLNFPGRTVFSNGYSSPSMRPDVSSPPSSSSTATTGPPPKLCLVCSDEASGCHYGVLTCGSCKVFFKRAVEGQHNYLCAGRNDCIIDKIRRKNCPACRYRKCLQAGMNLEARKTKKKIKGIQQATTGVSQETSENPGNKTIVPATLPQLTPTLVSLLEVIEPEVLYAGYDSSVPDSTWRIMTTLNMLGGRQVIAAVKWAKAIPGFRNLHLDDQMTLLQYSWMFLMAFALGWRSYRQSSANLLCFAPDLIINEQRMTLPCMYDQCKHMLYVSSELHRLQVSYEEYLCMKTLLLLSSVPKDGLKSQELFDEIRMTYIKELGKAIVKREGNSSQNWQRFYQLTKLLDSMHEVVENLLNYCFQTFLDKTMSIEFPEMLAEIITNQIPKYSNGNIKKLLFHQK
In words: Effect on human Glucocorticoid receptor (GR) in a whole cell assay to measure functional cellular GR-antagonism (GRAF).

For test [2], the target named is T2, Mineralocorticoid receptor (Homo sapiens, UniProt P08235).
T2 sequence (P08235 whole entry): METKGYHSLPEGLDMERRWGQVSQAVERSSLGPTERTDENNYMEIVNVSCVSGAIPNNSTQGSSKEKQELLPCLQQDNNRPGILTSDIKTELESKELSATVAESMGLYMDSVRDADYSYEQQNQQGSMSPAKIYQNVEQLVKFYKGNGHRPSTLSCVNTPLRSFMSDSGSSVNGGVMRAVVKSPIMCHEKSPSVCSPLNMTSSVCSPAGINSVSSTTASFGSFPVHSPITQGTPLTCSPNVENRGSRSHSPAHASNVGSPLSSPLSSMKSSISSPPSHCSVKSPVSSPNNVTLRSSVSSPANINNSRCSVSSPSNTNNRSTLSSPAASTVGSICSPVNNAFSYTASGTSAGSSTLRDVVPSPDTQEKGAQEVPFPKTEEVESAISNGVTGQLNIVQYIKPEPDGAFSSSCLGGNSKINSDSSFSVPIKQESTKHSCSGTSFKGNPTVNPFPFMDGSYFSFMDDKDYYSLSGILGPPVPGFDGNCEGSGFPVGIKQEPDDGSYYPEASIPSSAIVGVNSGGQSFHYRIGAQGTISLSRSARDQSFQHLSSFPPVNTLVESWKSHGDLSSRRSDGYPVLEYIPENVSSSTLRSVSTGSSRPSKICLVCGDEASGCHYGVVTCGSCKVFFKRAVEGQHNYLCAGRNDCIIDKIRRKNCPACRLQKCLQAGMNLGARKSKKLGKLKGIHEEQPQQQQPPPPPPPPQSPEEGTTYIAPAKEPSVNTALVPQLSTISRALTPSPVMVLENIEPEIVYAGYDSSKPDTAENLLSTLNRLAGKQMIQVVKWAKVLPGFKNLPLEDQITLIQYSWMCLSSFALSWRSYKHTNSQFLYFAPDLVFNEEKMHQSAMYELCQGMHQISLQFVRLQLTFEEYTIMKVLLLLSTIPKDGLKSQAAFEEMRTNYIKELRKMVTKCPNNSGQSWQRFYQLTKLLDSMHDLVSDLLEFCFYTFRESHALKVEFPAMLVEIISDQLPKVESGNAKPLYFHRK
Nature of the test: Displacement of [3H]aldosterone from human Mineralocorticoid receptor. The procedure, abridged:
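Human steroid receptor (PR, MR, AR, ERα) binding measured by radioligand displacement, with IC50s determined in duplicate. Values without a range come from a single experiment, and values with a range are geometric means of repeat experiments.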

For test [3], the target named is T1, Glucocorticoid receptor.
Test [4] addresses T1, Glucocorticoid receptor. In words: Displacement of [3H]dexamethasone from human Glucocorticoid receptor (GR); Value ranges from 3-4 nM. In outline: (§1)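 Binding to human GR; IC50 reported as the geometric mean of two experiments (three for some values), each run in duplicate, with the range of the experiments given.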
For orientation: Displacement assays read how much labelled ligand stays bound in the presence of the test substance.

Test [5] addresses T1, Glucocorticoid receptor. Nature of the test: Displacement of [3H]dexamethasone from human Glucocorticoid receptor (GR); […].
Test [6] concerns the target T1, Glucocorticoid receptor. Nature of the test: Displacement of [3H]dexamethasone from human Glucocorticoid receptor (GR); Value ranges from 6-7 nM. The procedure, abridged:
as §1

Test [7] deals with T1, Glucocorticoid receptor. In words: Displacement of [3H]dexamethasone from human Glucocorticoid receptor (GR); Value ranges from 70-92 nM.

As to `COc1cccc2c1-c1ccc(NS(C)(=O)=O)cc1C(c1cccs1)O2` (stereo not drawn), the pIC50 – broadly, the IC50 on a negative log10 scale, so that one unit is a factor of ten – in test [1] is 7.18; in test [2], 5.65; in test [3], 8.15.
For `COc1cccc2c1-c1ccc(NS(C)(=O)=O)cc1C(c1cccc(F)c1)O2` (stereo not drawn), the values for the pIC50 in test [4], in test [1] and in test [2] were 8.52, 7.12 and 6.17, respectively.
In the case of `COc1cccc2c1-c1ccc(NS(C)(=O)=O)cc1C(c1ccc(F)cc1)O2` (stereo not drawn), the negative logarithm of the IC50 (pIC50) in test [5] was 7.54; in test [2] it was 5.60.
With `COc1cccc2c1-c1ccc(NS(C)(=O)=O)cc1C(c1ccc(C)cc1)O2` (stereo not drawn), the figures for the negative logarithm of the IC50 (pIC50) in test [6] and in test [2] were 8.15 and 6.19, respectively.
For `CCOc1cccc2c1-c1ccc(NS(C)(=O)=O)cc1C(c1ccccc1)O2` (stereo not drawn), the pIC50 was 7.09 in test [7], 6.51 in test [1] and 6.05 in test [2].
